# Assay results collected from several papers.
# Protocols differ between the studies behind these lines.
Compound,target or system,test,test system,setting,measurement,value
Nc1ncnc2c1ncn2C[C@H](O)CO,HeLa,"cell growth or viability, MTS",,,CC50,> 250 µM
CCCC[C@@H]1NC(=O)[C@H](Cc2ccc(O)cc2)NC(=O)[C@@H]2CCCN2C(=O)[C@H](CC(=O)O)NC(=O)[C@H](C)NC(=O)[C@H](Cc2ccccc2)NC(=O)[C@@H]2CSCCC(=O)N3CN(CN(C3)C(=O)CCSC[C@H](NC(C)=O)C(=O)N[C@@H](CC(C)(C)C)C(=O)N3CCC[C@H]3C(=O)N[C@@H](CCC(=O)O)C(=O)N[C@H](CCCCNC(=O)CCc3cn(CCOCCOCCOCCN(CCOCCOCCOCCC(=O)N[C@H]4CSCCC(=O)N5CN6CN(C5)C(=O)CCSC[C@H](NC(=O)[C@@H](CC(=O)O)NC(=O)[C@H](Cc5cccc7ccccc57)NC(=O)[C@@H]5CCCN5C4=O)C(=O)N[C@@H](CCSC)C(=O)N[C@@H](CCCCNC(=N)N)C(=O)N[C@@H](CC(=O)O)C(=O)N[C@@H](Cc4c[nH]c5ccccc45)C(=O)N[C@@H](CO)C(=O)N[C@@H]([C@@H](C)O)C(=O)N4CCC[C@H]4C(=O)N4C[C@H](O)C[C@H]4C(=O)N[C@@H](Cc4c[nH]c5ccccc45)C(=O)N[C@H](C(N)=O)CSCCC6=O)CCOCCOCCOCCn4cc(CCC(=O)NCCCC[C@H]5NC(=O)[C@H](CCC(=O)O)NC(=O)[C@@H]6CCCN6C(=O)[C@H](CC(C)(C)C)NC(=O)[C@@H](NC(C)=O)CSCCC(=O)N6CN7CN(C6)C(=O)CCSC[C@H](NC(=O)[C@H](Cc6ccc(O)cc6)NC(=O)[C@@H]6CCCN6C5=O)C(=O)N[C@@H](Cc5ccccc5)C(=O)N[C@@H](C)C(=O)N[C@@H](CC(=O)O)C(=O)N5CCC[C@H]5C(=O)N[C@@H](Cc5ccc(O)cc5)C(=O)N[C@@H](CCCC)C(=O)N[C@H](C(N)=O)CSCCC7=O)nn4)nn3)C(=O)N3CCC[C@H]3C(=O)N[C@@H](Cc3ccc(O)cc3)C(=O)N2)C(=O)CCSC[C@@H](C(N)=O)NC1=O,,,"rat, plasma","intravenous, 2 mg/kg",clearance,13 mL/min/kg
CC[C@H](C)[C@H](N)C(=O)N[C@@H](CC(N)=O)C(=O)N[C@@H](CC(C)C)C(=O)N[C@@H](CCCCN)C(=O)N[C@@H](C)C(=O)N[C@@H](CC(C)C)C(=O)N[C@@H](C)C(=O)N[C@@H](C)C(=O)N[C@@H](CC(C)C)C(=O)N[C@@H](C)C(=O)N[C@@H](CCCCN)C(=O)N[C@@H](CCCCN)C(=O)N[C@H](C(=O)N[C@@H](CC(C)C)C(N)=O)[C@@H](C)CC,,haemolysis,human,100 µM,haemolysis,≤ 15%
CCCCCCCCCCOc1cc2c(O)c(C(=O)OCC)cnc2cc1OCC,HeLa,cell growth or viability,,72 h,IC50,> 100 µM
CC(C)(C)NC(=O)N[C@H](C(=O)N1C[C@H]2[C@@H]([C@H]1C(=O)NC(CC1CCC1)C(=O)C(N)=O)C2(C)C)C(C)(C)C (some centres unmarked),HCT-8,"cell growth or viability, neutral red",,48 h,CC50,> 100 µM
[2H]C([2H])([2H])n1cc2cc(Nc3nc(=O)n(Cc4ncn(C)n4)c(=O)n3Cc3cc(F)c(F)cc3F)c(Cl)cc2n1,,,"male Sprague-Dawley rat, plasma","intravenous, 5 mg/kg",clearance,1.03 mL/min/kg
Cc1nc(Nc2ccc(NC(=O)c3ccco3)cc2)cc(-n2cccn2)n1,HeLa,"cell growth or viability, MTS",,,CC50,> 100 µM
CCCC[C@@H]1NC(=O)[C@H](Cc2ccc(O)cc2)NC(=O)[C@@H]2CCCN2C(=O)[C@H](CC(=O)O)NC(=O)[C@H](C)NC(=O)[C@H](Cc2ccccc2)NC(=O)[C@@H]2CSCCC(=O)N3CN(CN(C3)C(=O)CCSC[C@@H](C(=O)N[C@@H](CNC(=O)CCOCCOCCOCCOCCOCCn3cc(CCC(=O)N[C@H]4CSCCC(=O)N5CN6CN(C5)C(=O)CCSC[C@H](NC(=O)[C@@H](CC(=O)O)NC(=O)[C@H](Cc5cccc7ccccc57)NC(=O)[C@@H]5CCCN5C4=O)C(=O)N[C@@H](CCSC)C(=O)N[C@@H](CCCCNC(=N)N)C(=O)N[C@@H](CC(=O)O)C(=O)N[C@@H](Cc4c[nH]c5ccccc45)C(=O)N[C@@H](CO)C(=O)N[C@@H]([C@@H](C)O)C(=O)N4CCC[C@H]4C(=O)N4C[C@H](O)C[C@H]4C(=O)N[C@@H](Cc4c[nH]c5ccccc45)C(=O)N[C@H](C(N)=O)CSCCC6=O)nn3)C(N)=O)NC1=O)C(=O)CCSC[C@H](NC(C)=O)C(=O)N[C@@H](CC(C)(C)C)C(=O)N1CCC[C@H]1C(=O)N[C@@H](CCC(=O)O)C(=O)N[C@H](C)C(=O)N1CCC[C@H]1C(=O)N[C@@H](Cc1ccc(O)cc1)C(=O)N2,,,"rat, plasma","intravenous, 2 mg/kg",clearance,16 mL/min/kg
COc1cc(Br)c(C=NNc2nc(-c3ccc(F)cc3)cs2)cc1OC,,haemolysis,human,"10 µM, 30 min, pH 7.4",haemolysis,3.06%
NC(=O)c1ncn([C@@H]2O[C@H](CO)[C@@H](O)[C@H]2O)n1,HeLa,"cell growth or viability, MTS",,,CC50,> 250 µM
CN[C@H](CC(C)C)C(=O)N[C@H]1C(=O)N[C@@H](CC(N)=O)C(=O)N[C@H]2C(=O)N[C@H]3C(=O)N[C@H](C(=O)N[C@H](C(=O)O)c4cc(O)cc(O)c4-c4cc3ccc4O)[C@H](O)c3ccc(c(Cl)c3)Oc3cc2cc(c3O[C@@H]2O[C@H](CO)[C@@H](O)[C@H](O)[C@H]2O[C@H]2C[C@](C)(N)[C@H](O)[C@H](C)O2)Oc2ccc(cc2Cl)[C@H]1O,,haemolysis,human,"200 µM, 1 h, pH 7.2",haemolysis,≤ 1%
